Laboratory results: ChEMBL document CHEMBL3763107, “Anti-inflammatory neolignans from the roots of Magnolia officinalis” (Bioorg Med Chem, 2016)
Active and inactive are the calls of the source. The rule behind the calls is not given here.

Legend:
Format in all cases: functional, cell-based
Neutrophil [1] = assay: (§1) Antiinflammatory activity in human neutrophils assessed as inhibition of FMLP/CB-induced elastase release using MeO-Suc-Ala-Ala-Pro-Val-p-nitroanilide as substrate incubated for 5 mins by spectrophotometric analysis
Summary of the method: (§2)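 Neutrophils from healthy donor blood, isolated by dextran sedimentation, Ficoll gradient and hypotonic lysis, kept in Ca2+-free HBSS pH 7.4 at 4 °C. Cells at 6 × 10^5/mL with 100 µM substrate, 2 min at 37 °C, then drug or 0.1% DMSO vehicle for 5 min. Activated with 100 nM FMLP + 0.5 µg/mL CB. A405 followed continuously; % of drug-free activated control; IC50 from mean of n = 3.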

[2] = as §1; details: Neutrophil; summary of the method: as §2
Neutrophil [3] = assay: Induction of superoxide anion generation in human neutrophils by spectrophotometric analysis
Neutrophil [4] = assay: Induction of FMLP/CB-mediated superoxide anion generation in human neutrophils by measuring superoxide dismutase-inhibitable reduction of ferricytochrome c by spectrophotometric analysis
Neutrophil [5] = assay: (§3) Antiinflammatory activity in human neutrophils assessed as inhibition of FMLP/CB-induced superoxide anion generation by measuring superoxide dismutase-inhibitable reduction of ferricytochrome c by spectrophotometric analysis
Summary of the method: (§4)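 Dextran/Ficoll-purified human neutrophils (6 × 10^5 cells/mL) with ferricytochrome c and 1 mM Ca2+, 2 min at 37 °C. Primed with 1 µg/mL cytochalasin B, then 100 nM FMLP. A550 monitored continuously with stirring. Superoxide taken as the SOD (100 U/mL)-inhibitable reduction using ε 21.1/mM/10 mm. IC50 from mean of n = 3.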

[6] = as §3; details: Neutrophil; summary of the method: as §4
Neutrophil [7] = assay: Induction of ferricytochrome c reduction in human neutrophils by spectrophotometric analysis

Q: Which results are given for `C=CCc1ccc(O)c(-c2cc(CC=C)cc(C=O)c2O)c1`?
A: inhibition (Neutrophil [1]): Dose-dependent effect; IC50 [2]: 0.63 µM; Activity (Neutrophil [3]): Active

Q: With `C=CCc1ccc(O)c(-c2cc(O[C@H]3CCc4cc(CC=C)cc(-c5cc(CC=C)ccc5O)c4O3)ccc2O)c1` as the compound, how does the inhibition (Neutrophil [1]) read?
A: Its inhibition is “Dose-dependent effect”.

Q: And the IC50 [2]?
A: Its IC50 is 2.25 µM.

Q: What about the Activity (Neutrophil [4]) of the same compound?
A: Its Activity is “Active”.

Q: With `C=CCc1ccc(O)c(-c2cc(CC=C)cc3c2O[C@@H]2[C@H]3[C@@H](C(C)C)CC[C@@]2(C)O)c1` as the compound, how does the inhibition (Neutrophil [5]) read?
A: Its inhibition is “Dose-dependent effect”.

Q: And the IC50 [6]?
A: Its IC50 is 4.17 µM.

Q: And the inhibition (Neutrophil [1])?
A: The inhibition was “Dose-dependent effect”.

Q: What about the IC50 [2] of the same compound?
A: The IC50 was 2.59 µM.

Q: With `C=CCc1ccc(Oc2cc(CC=C)c3c(c2O)O[C@@]2(C)CC[C@@H](C(C)C)[C@@H]3C2)cc1` as the compound, how does the inhibition (Neutrophil [5]) read?
A: The inhibition was “Dose-dependent effect”.

Q: What about the IC50 [6] of the same compound?
A: Its IC50 is 3.54 µM.

Q: And the inhibition (Neutrophil [1])?
A: The inhibition was “Dose-dependent effect”.

Q: What about the IC50 [2] of the same compound?
A: The IC50 was 3.67 µM.

Q: Which results are given for `C=CCc1ccc(O)c(-c2ccc(O[C@@H]3CCc4cc(CC=C)cc(-c5cc(CC=C)ccc5O)c4O3)cc2O)c1`?
A: inhibition (Neutrophil [5]): Dose-dependent effect; IC50 [6]: 19.3 µM; inhibition (Neutrophil [1]): Dose-dependent effect; IC50 [2]: 3.81 µM

Q: Which results are given for `C=CCc1ccc(O)c(-c2cc(CC=C)cc([C@@H]3[C@@H](C(C)C)CC[C@@](C)(O)[C@@H]3O)c2O)c1`?
A: inhibition (Neutrophil [5]): Dose-dependent effect; IC50 [6]: 15.1 µM; inhibition (Neutrophil [1]): Dose-dependent effect; IC50 [2]: 10.7 µM

Q: Which inhibition (Neutrophil [1]) does the source give for `C=CCc1ccc(Oc2cc(CC=C)cc(O)c2O)cc1` [OBOVATOR] here?
A: Its inhibition is “Dose-dependent effect”.

Q: What about the IC50 [2] of the same compound?
A: Its IC50 is 3.3 µM.

Q: What about the Activity (Neutrophil [7]) of the same compound?
A: The Activity was “Active”.

Q: Which inhibition (Neutrophil [5]) does the source give for `C=CCc1ccc(O)c(-c2cc(CC=C)cc([C@@H]3C=C(C)CC[C@H]3C(C)C)c2O)c1` here?
A: The inhibition was “Dose-dependent effect”.

Q: What about the IC50 [6] of the same compound?
A: Its IC50 is 10.8 µM.

Q: And the inhibition (Neutrophil [1])?
A: Its inhibition is “Dose-dependent effect”.

Q: What about the IC50 [2] of the same compound?
A: The IC50 was 14.8 µM.

Q: Which results are given for `C=CCc1ccc(O)c(-c2cc(CC=C)cc([C@H]3C[C@](C)(O)CC[C@@H]3C(C)C)c2O)c1`?
A: inhibition (Neutrophil [5]): Dose-dependent effect; IC50 [6]: 8.16 µM; inhibition (Neutrophil [1]): Dose-dependent effect; IC50 [2]: 3.56 µM

Q: What does the source list for `CNC(=O)c1cc(Oc2ccc(NC(=O)Nc3ccc(Cl)c(C(F)(F)F)c3)cc2)ccn1` [SORAFENIB]?
A: IC50 [6]: 3.2 µM; IC50 [2]: 2 µM

Q: For `C=CCc1ccc(O)c(-c2cc(CC=C)cc([C@H]3C[C@@](C)(O)CC[C@@H]3C(C)C)c2O)c1`, which inhibition (Neutrophil [5]) is on record?
A: The inhibition was “Dose-dependent effect”.

Q: And the IC50 [6]?
A: The IC50 was 4.21 µM.

Q: What about the inhibition (Neutrophil [1]) of the same compound?
A: The inhibition was “Dose-dependent effect”.

Q: And the IC50 [2]?
A: Its IC50 is 2.16 µM.

Q: What does the source list for `C=CCc1ccc(O)c(-c2ccc(OC)c(CC=C)c2)c1` [METHYLHONOKIOL]?
A: inhibition (Neutrophil [5]): Dose-dependent effect; IC50 [6]: 14.3 µM; inhibition (Neutrophil [1]): Dose-dependent effect; IC50 [2]: 8.18 µM

Q: Which results are given for `C=CCc1ccc(O)c(-c2cc(CC=C)cc(OC)c2O)c1`?
A: inhibition (Neutrophil [5]): Dose-dependent effect; IC50 [6]: 5.48 µM; inhibition (Neutrophil [1]): Dose-dependent effect; IC50 [2]: 3.39 µM

Q: Which inhibition (Neutrophil [5]) does the source give for `C=CCc1ccc(O)c(-c2ccc(O)c(OC)c2)c1` here?
A: Its inhibition is “Dose-dependent effect”.

Q: What about the IC50 [6] of the same compound?
A: The IC50 was 7.89 µM.

Q: What about the inhibition (Neutrophil [1]) of the same compound?
A: Its inhibition is “Dose-dependent effect”.

Q: What about the IC50 [2] of the same compound?
A: The IC50 was 18.2 µM.
